This note sets out measurements from ChEMBL document CHEMBL1629552, “In vitro and in vivo treatments of echinococcus protoscoleces and metacestodes with artemisinin and artemisinin derivatives” (Antimicrob Agents Chemother, 2008).

SMILES strings stand for the structures. Active and inactive are the calls of the source. No cut-off for these calls is given here.

Data set [1] relates to Echinococcus granulosus. Nature of the data set: Antimicrobial activity against Echinococcus granulosus protoscoleces assessed as reduction in protoscoleces viability at 10 uM by trypan blue exclusion assay. It counts as functional. The gist of the method: (§1)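 E. granulosus protoscoleces were isolated and kept in vitro per earlier work. Compounds from 10 mM DMSO stocks were added at 4, 10 and 40 μM, with nitazoxanide as positive control and DMSO as solvent control. Viability was scored microscopically by trypan blue exclusion over days of culture. The experiment was repeated three times.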

Data set [2] deals with Echinococcus granulosus. Nature of the data set: Antimicrobial activity against Echinococcus granulosus protoscoleces assessed as reduction in protoscoleces viability at 40 uM by trypan blue exclusion assay. It counts as functional. The gist of the method:
as §1

Data set [3] deals with Echinococcus multilocularis. The data set can be described thus: Antimicrobial activity against Echinococcus multilocularis metacestode assessed as increase in alkaline phosphatase activity at 40 uM within 4 days. The data set is classed as functional, organism-based. In a few lines:
(§2)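 In vitro-cultured E. multilocularis metacestode vesicles were treated for 12 days with compounds at 40 μM (10 mM DMSO stocks). Albendazole was the positive control and matching DMSO the negative control. Culture supernatant was sampled daily and stored at −20°C, and parasite alkaline phosphatase (EmAP) activity was assayed at the time points shown.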

For data set [4], the system named is Echinococcus multilocularis. Nature of the data set: Antimicrobial activity against Echinococcus multilocularis metacestode assessed as increase in alkaline phosphatase activity at 40 uM.
Data set [5] has as its system Echinococcus multilocularis. The data set can be described thus: Antimicrobial activity against Echinococcus multilocularis -infected in BALB/c mouse assessed as parasite weight at 200 mg/kg body weight intragastrically administered 8 weeks post-infecion (reference value: 5.71+/-1.79 g). The data set is classed as functional. As to conditions: route intragastric.
Data set [6] deals with Echinococcus multilocularis. The data set can be described thus: Antimicrobial activity against Echinococcus multilocularis metacestode assessed as loss of multicellular structure of germinal layer by transmission electron microscopy. The data set is classed as functional, organism-based.
The species named for another data set is Mus musculus. The data set can be described thus: Toxicity against Echinococcus multilocularis -infected in BALB/c mouse assessed as adverse effect. The data set is classed as organism-based. To be noted: in vivo.
Data set [7] has as its system Echinococcus granulosus. The data set can be described thus: Antimicrobial activity against Echinococcus granulosus protoscoleces assessed as reduction in protoscoleces viability at 40 uM upto 2 days by trypan blue exclusion assay. It counts as functional. The gist of the method:
as §1

Data set [8] deals with Echinococcus granulosus. The data set can be described thus: Antimicrobial activity against Echinococcus granulosus protoscoleces assessed as reduction in protoscoleces viability at 40 uM after 6 days by trypan blue exclusion assay. The data set is classed as functional. The gist of the method:
as §1

Data set [9] concerns Echinococcus multilocularis. Nature of the data set: Antimicrobial activity against Echinococcus multilocularis metacestode assessed as increase in alkaline phosphatase activity at 40 uM after 8 days. It counts as functional, organism-based. In a few lines:
as §2

For data set [10], the system named is Echinococcus granulosus. The data set can be described thus: Antimicrobial activity against Echinococcus granulosus metacestode assessed as loss of multicellular structure of germinal layer by transmission electron microscopy. The data set is classed as functional.

For the molecule `CC(=O)Oc1ccccc1C(=O)Nc1ncc([N+](=O)[O-])s1`, the outcome in the data set with Echinococcus granulosus [1] was Active.
With `CO[C@H]1O[C@@H]2O[C@@]3(C)CC[C@H]4[C@H](C)CC[C@@H]([C@H]1C)[C@@]24OO3`, the result (in the data set with Echinococcus granulosus [2]; in data set [3]; in data set [4]) was inactive.
As to `C[C@@H]1CC[C@H]2[C@@H](C)C(=O)O[C@@H]3O[C@@]4(C)CC[C@@H]1[C@]32OO4`, the outcome (in the data set with Echinococcus granulosus [2]; in [3]; in data set [4]) was inactive.
Regarding `CCCSc1ccc2[nH]c(NC(=O)OC)nc2c1` [ALBENDAZOLE], the Activity in data set [5] was 2.96 g.
As to `C[C@H]1[C@@H](O)O[C@@H]2O[C@@]3(C)CC[C@H]4[C@H](C)CC[C@@H]1[C@@]24OO3` [ARTENIMOL], the result (in the data set with Echinococcus granulosus [2]; in data set [6]; in data set [9]; in the data set with Echinococcus granulosus [10]) was Active. Further, the result (in the data set on Echinococcus granulosus [1]; with Echinococcus granulosus [7]; in [4]) was inactive. Also, the Activity in data set [5] is given as 4.11 g; in the data set listed under Mus musculus it was “Non-toxic”; in the data set on Echinococcus granulosus [8], 90%.
Consider `C[C@H]1[C@H](OC(=O)CCC(=O)O)O[C@@H]2O[C@@]3(C)CC[C@H]4[C@H](C)CC[C@@H]1[C@@]24OO3` [ARTESUNATE], for which the result (in the data set with Echinococcus granulosus [2]; in [3]; in data set [6]; in the data set on Echinococcus granulosus [10]) was Active. Further, the result (in the data set on Echinococcus granulosus [1]; in data set [4]) was inactive. Further, the Activity in [5] is 4.6 g; in the data set filed under Mus musculus it was “Non-toxic”.
